Measured values as given in ChEMBL document CHEMBL4038311, “An Ursolic Acid Derived Small Molecule Triggers Cancer Cell Death through Hyperstimulation of Macropinocytosis” (J Med Chem, 2017).
Activity calls are given as the source filed them. No cut-off for these calls is given here.

Key:
HT-1080 [1] = assay: Anticancer activity against human HT1080 cells assessed as cell viability at 20 uM after 48 hrs by CCK8 assay relative to control; assay type: functional; settings: HT-1080, 48 h, read-out: Activity
How it was run: (§1)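 Cells (5000/well, pre-incubated overnight) exposed to 20 µM for 48 h. CCK-8 absorbance read at 450 nm. Viability given as percent of vehicle (DMSO) control, mean ± SD. Six parallel wells per condition, at least three independent repeats.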

HT-1080 [2] = assay: Anticancer activity against human HT1080 cells assessed as cell viability after 48 hrs by CCK8 assay; assay type: functional, cell-based; settings: HT-1080, 48 h
How it was run: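 Seeded at 1000 cells/well in DMEM with 10% FBS at 37 °C, 5% CO2, overnight pre-incubation. Serial dilutions from a 100 mM DMSO stock gave final 0–50 µM, with 48 h exposure. CCK-8 read at 450 nm. IC50 fitted against DMSO control, given with s.d., n = 3 independent experiments.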

MCF7 [3] = assay: Anticancer activity against human MCF7 cells assessed as vacuole formation at 20 uM after 24 hrs by phase contrast microscopic analysis; assay type: functional, cell-based
[4] = Cytotoxicity against mouse C2C12 cells assessed as cell viability at 20 uM after 24 to 48 hrs by CCK8 assay relative to control; assay type: cell-based; settings: read-out: Activity
How it was run: (§2)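 C2C12 or HDF cells, seeded at 5000/well, given 20 µM or 0.1% DMSO for 24 h or 48 h. CCK-8 absorbance read at 450 nm, relative to DMSO control. Six parallel wells, at least three independent repeats.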

[5] = Cytotoxicity against HDF assessed as cell viability at 20 uM after 24 to 48 hrs by CCK8 assay relative to control; assay type: cell-based; settings: human, HDF cells; read-out: Activity; how it was run: as §2
HeLa [6] = assay: Anticancer activity against human HeLa cells assessed as reduction in colony formation after 48 hrs by Giemsa staining-based assay; assay type: functional, cell-based
How it was run: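 HeLa cells exposed 48 h to 15, 20 or 25 µM, then reseeded at 500 cells/well in six-well plates. After 15 days, colonies fixed in methanol, stained with Giemsa, photographed and counted.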

MCF7 [7] = assay: Anticancer activity against human MCF7 cells assessed as cell viability at 20 uM after 48 hrs by CCK8 assay relative to control; assay type: functional; settings: MCF7, 48 h, read-out: Activity; how it was run: as §1
HeLa [8] = assay: Anticancer activity against human HeLa cells assessed as decrease in cell viability at 20 uM preincubated cells with Z-VAD-FMK for 1 hr followed by compound addition measured after 48 hrs by CCK8 assay; assay type: functional, cell-based
How it was run: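 HeLa cells pretreated 1 h with 50 µM z-VAD-FMK, then given the compound. Viability read after 48 h by CCK-8 (450 nm), with DMSO-treated wells as control.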

HeLa [9] = assay: Induction of autophagy in human HeLa cells assessed as conversion of LC3-1 to LC3-2 at 15 to 25 uM after 24 hrs by Western blot analysis; assay type: functional, cell-based
How it was run: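 HeLa given indicated concentrations or 0.1% DMSO for 24 h. RIPA lysates, BCA-normalized, SDS-PAGE and PVDF transfer. Probed with anti-LC3 (overnight, 4 °C) after 5% milk block, infrared detection, GAPDH for normalization.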

HeLa [10] = assay: Induction of autophagy in human HeLa cells assessed as cytosolic autophagosomes formation at 20 uM after 24 hrs by transmission electron microscopic analysis; assay type: functional, cell-based
How it was run: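 HeLa exposed to 20 µM for 24 h, then fixed, dehydrated and resin-embedded. Ultrathin sections on copper grids stained with uranyl acetate and lead citrate, then examined by TEM.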

HeLa [11] = assay: Induction of macropinocytosis-like cytosolic vacuolization in human HeLa cells at 20 uM measured within 4 hrs by time lapse phase contrast microscopic analysis; assay type: functional, cell-based
How it was run: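 HeLa plated at 50,000 per glass-bottom dish, pre-incubated overnight, then given 20 µM in a live-cell chamber (37 °C, 5% CO2). Phase-contrast frames captured every 90 sec.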

HeLa [12] = assay: Induction of macropinocytosis in human HeLa cells assessed as formation of lysosomal degradative compartments at 20 uM after 24 hrs by Lysotracker red staining-based confocal microscopic analysis; assay type: functional, cell-based
How it was run: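 HeLa given 20 µM for 24 h, then labelled live with 50 nM LysoTracker Red (30 min) or 200 nM MitoTracker Red CMXRos (1 h) in medium, after Lucifer yellow loading. Imaged live by confocal microscopy.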

HeLa [13] = assay: Induction of macropinocytosis in human HeLa cells assessed as colocalization of lucifer yellow and early endosomal marker EEA1 at 20 uM after 6 to 24 hrs by confocal microscopic analysis; assay type: functional, cell-based
How it was run: (§3)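 HeLa on poly-L-lysine coverslips given 0.1% DMSO or 20 µM for indicated times, then loaded with Lucifer yellow CH. Fixed in 4% PFA 30 min, permeabilized with 0.1% Triton X-100, blocked with 5% BSA. Anti-EEA1, -LAMP1 or -Rab7 applied overnight at 4 °C, Alexa488 secondary 1 h, DAPI counterstain. Confocal imaging.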

HeLa [14] = assay: Induction of macropinocytosis in human HeLa cells assessed as colocalization of lucifer yellow and late endosomal marker Rab7 at 20 uM after 6 to 24 hrs by confocal microscopic analysis; assay type: functional, cell-based; settings: TDE = time-dependent effect; how it was run: as §3
HeLa [15] = assay: Induction of macropinocytosis in human HeLa cells assessed as colocalization of lucifer yellow and lysosomal marker LAMP1 at 20 uM after 6 to 24 hrs by confocal microscopic analysis; assay type: functional, cell-based; settings: TDE = time-dependent effect; how it was run: as §3
HeLa [16] = assay: Induction of methuosis in human HeLa cells assessed as decrease in cell viability preincubated cells with vacuolar-type H+-ATPase inhibitor Baf-A1 for 1 hr followed by compound addition measured after 48 hrs by CCK8 assay; assay type: functional, cell-based
How it was run: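 HeLa incubated 1 h with 100 nM Baf-A1 before compound addition. Viability measured by CCK-8 at 450 nm against DMSO control.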

HeLa [17] = assay: Induction of methuosis in human HeLa cells assessed as decrease in cell viability preincubated cells with dynamin inhibitor dynasore for 1 hr followed by compound addition measured after 48 hrs by CCK8 assay; assay type: functional, cell-based
HeLa [18] = assay: Induction of methuosis in human HeLa cells assessed as increase in vacuole formation preincubated cells with actin inhibitor cytochalasin D for 1 hr followed by compound addition measured after 24 hrs by phase contrast microscopic analysis; assay type: functional, cell-based
How it was run: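 HeLa cells grown in DMEM with 10% FBS, 100 U/ml penicillin and 100 µg/ml streptomycin at 37 °C, 5% CO2 humidified air. The inhibitor was added before compound exposure. Vacuolization was judged in live cells by phase-contrast microscopy.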

HeLa [19] = assay: Induction of methuosis in human HeLa cells assessed as increase in number of cells with macropinosomes at 20 uM preincubated cells with macropinocytosis inhibitor EIPA for 30 mins followed by compound addition measured up to 72 hrs; assay type: functional, cell-based
How it was run: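 HeLa pretreated 30 min with or without 50 µM EIPA, then given 20 µM or DMSO for 4, 8, 12, 18, 24, 36, 48, 60 and 72 h. Cells bearing macropinosomes scored manually from field images and expressed as percentage of cells.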

HeLa [20] = assay: Induction of methuosis in human HeLa cells assessed as decrease in cell viability at 20 uM preincubated with macropinocytosis inhibitor EIPA for 30 mins followed by compound addition measured after 24 to 72 hrs by CCK8 assay; assay type: functional, cell-based
How it was run: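 HeLa pretreated 30 min with or without 50 µM EIPA, then given 20 µM or DMSO. CCK-8 viability read at the indicated times.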

C[C@H]1[C@H](C)CC[C@]2(C(=O)O)CC[C@]3(C)C(=CC[C@@H]4[C@@]5(C)Cc6cnn(-c7ccc(C#N)cc7)c6C(C)(C)[C@@H]5CC[C@]43C)[C@H]12
viability at 20 µM (HT-1080 [1]): 26.8%
IC50 (HT-1080 [2]): 17.2 µM
Activity (MCF7 [3]): Active
viability at 20 µM [4]: 13%
viability at 20 µM [5]: 28%
Activity (HeLa [6]): Dose-dependent effect
viability at 20 µM (MCF7 [7]): 25.2%
Activity (HeLa [8]): Active
Activity (HeLa [9]): Active
Activity (HeLa [10]): inactive
Activity (HeLa [11]): Active
Activity (HeLa [12]): Active
Activity (HeLa [13]): Active
Activity (HeLa [14]): Tde
Activity (HeLa [15]): Tde
Activity (HeLa [16]): inactive
Activity (HeLa [17]): inactive
Activity (HeLa [18]): inactive
Activity (HeLa [19]): inactive
Activity (HeLa [20]): inactive
